“And” between values parts separate entries of the source, which are not always exact repeats. Identical values can stand only once.
How the values were obtained:
Rattus norvegicus [1] = test: In vivo sterol lowering activity when dosed as 0.01 % of the diet; assay type: functional
Summary of the method: (§1)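 Normal rats were dosed in the diet. Serum sterol and triglyceride levels were measured and expressed as the mean percent of control values. Significance versus control was reported at p < 0.05, 0.01 and 0.001.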

Rattus norvegicus [2] = test: In vivo sterol lowering activity when dosed as 0.03 % of the diet; assay type: functional; summary of the method: as §1
Rattus norvegicus [3] = test: In vivo triglyceride lowering activity when dosed at 0.03 % of the diet; assay type: functional; summary of the method: as §1
Rattus norvegicus [4] = test: In vivo triglyceride lowering activity dosed at 0.10 % of the diet.; assay type: functional; summary of the method: as §1
Rattus norvegicus [5] = test: In vivo triglyceride lowering activity when dosed as 0.01 % of the diet; assay type: functional; summary of the method: as §1
[6] = target: T1, Sterol O-acyltransferase 1 (Rattus norvegicus) (UniProt O70536); test: In vitro inhibition of acyl coenzyme A:cholesterol acyltransferase; design: concentration or dose not given beside the values; settings: concentration not given here
T1 sequence (whole entry): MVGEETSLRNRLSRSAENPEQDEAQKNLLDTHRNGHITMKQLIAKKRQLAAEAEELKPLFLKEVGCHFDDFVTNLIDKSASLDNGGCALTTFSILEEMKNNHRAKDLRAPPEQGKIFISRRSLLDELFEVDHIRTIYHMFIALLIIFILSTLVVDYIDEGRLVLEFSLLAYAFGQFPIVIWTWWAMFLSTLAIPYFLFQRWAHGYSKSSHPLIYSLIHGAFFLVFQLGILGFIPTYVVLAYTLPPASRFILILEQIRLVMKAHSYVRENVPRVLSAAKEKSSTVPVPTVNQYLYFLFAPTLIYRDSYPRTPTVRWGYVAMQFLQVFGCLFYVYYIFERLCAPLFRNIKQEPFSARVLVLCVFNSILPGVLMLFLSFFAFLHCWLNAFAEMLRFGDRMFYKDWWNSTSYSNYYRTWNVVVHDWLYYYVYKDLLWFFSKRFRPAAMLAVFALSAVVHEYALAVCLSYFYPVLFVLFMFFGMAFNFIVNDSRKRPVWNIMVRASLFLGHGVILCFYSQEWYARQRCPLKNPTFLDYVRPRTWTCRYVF
Summary of the method: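 Enzyme fatty acyl-CoA:cholesterol acyltransferase (ACAT), assayed in vitro at a single drug concentration of 5.2 μg/mL. The value is the mean percent inhibition of enzyme activity.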

Rattus norvegicus [7] = test: In vivo sterol lowering activity at dose of 0.10 % of the diet; assay type: functional; summary of the method: as §1

| Structure (SMILES) | serum sterol level, % of control (Rattus norvegicus [1]) | serum sterol level, percent of control (Rattus norvegicus [2]) | Diet (Rattus norvegicus [3]) [%] | serum triglyceride, percent of control (Rattus norvegicus [4]) | serum triglyceride level, percent of control (Rattus norvegicus [5]) | inhibition [6] [%] | serum sterol level, percent of control (Rattus norvegicus [7]) | serum triglyceride level, percent of control (Rattus norvegicus [3]) |
| --- | --- | --- | --- | --- | --- | --- | --- | --- |
| CCCCCCCCCCCCCCCCNc1ccc(C(=O)OC2CCCCO2)cc1 (stereo not drawn) | 91% | <76% | 98 | <54% | 108% | 0 | <74% |  |
| CCCCCCCCCCCCCCCCNc1ccc(C(=O)O)c(C)c1 | 101% | 100% |  | 105% | 112% | 38 | 103% | 121% |
| CCCCCCCCCCCCCCCCNc1ccc(C(=O)NCCC(=O)O)cc1 | <90% | 93% |  | <55% | 99% | 49 | <86% | 78% |
| CCCCCCCCCCCCCCCCNc1ccc(C=O)cc1 | 91% | 92% |  | <53% | <66% | < 30 | <85% | <64% |
| CCCCCCCCCCCCCCCCNc1ccc(C(=O)COC)cc1 | 88% | 88% |  | <65% | 77% | < 47 | 91% | 85% |
| CCCCCCCCCCCCCCCCNc1cc(C(=O)[O-])c(C(=O)[O-])c(C(=O)[O-])c1.[Na+].[Na+].[Na+] | 100% | 100% |  | 93% | 82% | < 24 | 97% | <68% |
| CCCCCCCCCCCCCCCCNc1ccc(C(=O)C(C)(C)C(=O)OCC)cc1 | 94% | 103% |  | 101% | 101% | 0 | 90% | <65% |
| CCCCCCCCCCCCCCCCNC1CCC(C(=O)OC)CC1 (stereo not drawn) | 99% | 92% |  | <63% | 78% | < 37 | <71% | 88% |
| CCCCCCCCCCCCCCCCN(CC(=O)OCC)c1ccc(C(=O)OC)cc1 | 106% | 100% |  | 104% | 113% | 12 | 104% | 97% |
| CCCCCCCCCCCCCCCCNc1ccc(C(=O)OCCO)cc1 | 106% | 92% |  | <52% | <75% | 17 | <83% | <65% |
| CCCCCCCCCCCCCCCCNc1ccc(CCC(=O)O)cc1 | 88% | <80% |  | <37% | <59% | 50 | 92% | <50% |
| CCCCCCCCCCCCCCCCNc1ccc(C(=O)C(C)C(=O)OCC)cc1 (stereo not drawn) | 100% | 87% |  | <66% | 87% | 21 | <73% | 88% |
| CCCCCCCCCCCCCCCCNc1ccc(C(=O)NCC(=O)O)cc1 | <77% | 87% |  | <48% | 76% | < 64 | <77% | <70% |
| CCCCCCCCCCCCCCCCNc1ccc(C(=O)NN)cc1 | 110% | 105% |  | 84% | 108% | < 24 | 116% | 84% |
| CCCCCCCCCCCCCCCCNc1ccc(C(=O)OCCCO)cc1 | 94% | <82% |  | <46% | <67% | 14 | <68% | <74% |
| CCCCCCCCCCCCCCCCNc1ccc(C2=NCCO2)cc1 | 100% | 100% |  | 76% | 103% | 0 | 86% | 94% |
| CCCCCCCCCCCCCCCCNc1ccc(C(=O)[O-])c(C(=O)[O-])c1.[Na+].[Na+] | 100% | 105% |  | <67% | 110% | 63 | 101% | 85% |
| CCCCCCCCCCCCCCCCNc1ccc(C(=O)[N-]S(=O)(=O)c2ccc(C)cc2)cc1.[Na+] | <64% | <52% |  | <32% | <52% |  | <48% | <37% |
| CCCCCCCCCCCCCCCCNc1ccc(C#N)cc1 | 86% | 92% |  | 75% | 83% |  | 96% | 71% |
| CCCCCCCCCCCCCCCCNc1ccc(C(=O)C[S+](C)[O-])cc1 (stereo not drawn) | 95% | 95% |  |  | <64% | 6 |  | <55% |
| Br.CCCCCCCCCCCCCCCCNc1ccc(COC(C)=O)cc1 | 93% | 92% |  | 114% | 79% |  | <85% | 135% |
| CCCCCCCCCCCCCCCCN(C(C)=O)c1ccc(C(=O)O)cc1 | 105% | 105% |  | 121% | 109% |  | 103% | 107% |
| CCCCCCCCCCCCCCCCN(C)c1ccc(C(=O)O)cc1 | 85% | 92% |  | 56% | <81% |  | 85% | <66% |
| CCCCCCCCCCCCCCCCNc1ccc(C(=O)O)cc1Br | 92% and 101% | 100% and 99% |  | 91% and 100% | 95% and 104% |  | 93% and 97% | 96% and 99% |
| CCCCCCCCCCCCCCCCNc1ccc(CC(=O)O)cc1 | 93% | 87% |  | <63% | 76% |  | 87% | 81% |
| CCCCCCCCCCCCCCCCNc1ccc(C(=O)OCC(O)CO)cc1 (stereo not drawn) | <85% | <82% |  | <45% | <73% |  | <71% | <67% |
| CCCCCCCCCCCCCCCCCCN(CC)c1ccc(C(=O)O)cc1 | 102% | 102% |  | 103% | 85% |  | 108% | 102% |
